# Experimental data collected from several papers.
# Target: NT-3 growth factor receptor (NTRK3, Homo sapiens, UniProt Q16288)
Compound,test,conditions,quantity,value
O=C(O)[C@H]1[C@H](Cn2nnc3ccccc3c2=O)CC[C@@H]1C(=O)c1ccc(OCCC2CCOCC2)cc1,"cell-free assay, competition with immobilised ligand",1 µM,remaining binding,82%
O=C(Nc1cnn(-c2csc(C(=O)NC3COC3)c2)c1)Nc1c(F)cccc1Cl,"enzyme activity, inhibitor",5 µM,remaining activity,38.6%
O=C(Nc1ccc(F)cc1)Nc1cccc(C(=O)Nc2ccc3[nH]ncc3c2)c1,"enzyme activity, inhibitor, FRET",1 µM,inhibition,13%
Cc1ccc(NC(=O)c2ccc(C)c(C(F)(F)F)c2)cc1C#Cc1nn(C2CCC(O)CC2)c2ncnc(N)c12 (stereo not shown),cell-free assay,10 µM,remaining signal,17%
Clc1ccc(Nc2nnc(Cc3ccncc3)c3ccccc23)cc1,cell-free assay,0.5 µM,remaining signal,92.7%
O=C(Nc1ccc(I)cc1)Nc1cccc(C(=O)Nc2ccc3[nH]ncc3c2)c1,"enzyme activity, inhibitor, FRET",1 µM,inhibition,14.6%
C[C@@]1(Cc2ccc(C#N)cc2)C(=O)N(c2cc(Cl)cc(Cl)c2)c2ncc(C(=O)NC3(c4nc(C5CCC5)no4)CC3)n21,"cell-free assay, competition with immobilised ligand",1 µM,remaining binding,100%
O=C1Nc2ccc(Cl)cc2C1=Cc1cc(Cl)c(O)c(Cl)c1,cell-free assay,0.5 µM,remaining signal,44.8%
Nc1ncnc2occ(-c3ccc(NC(=O)Nc4cc(C(F)(F)F)ccc4F)cc3)c12,cell-free assay,20 µM,remaining signal,0.25%
N#CC1(c2ccccn2)CCN(Cc2cc(C(=O)N3CCCC3)c(=O)n3ccccc23)CC1,"cell-free assay, competition with immobilised ligand",1 µM,remaining binding,100%
CN1CCN(c2ccc(C(=O)Nc3n[nH]c4ccc(Cc5cc(F)cc(F)c5)cc34)c(NC3CCOCC3)c2)CC1,"enzyme activity, inhibitor, FRET",1 µM,inhibition,99.8%
Cc1ccc(Nc2nccc(N(C)c3ccc4c(C)n(C)nc4c3)n2)cc1S(N)(=O)=O,cell-free assay,0.5 µM,remaining signal,87.8%
O=C(Nc1ccccc1)Nc1cccc(C(=O)Nc2ccc3[nH]ncc3c2)c1,"enzyme activity, inhibitor, FRET",1 µM,inhibition,12.7%
Cc1c(C(=O)O)cc(-c2ccc(C3CCNCC3)cc2)c2ccc(-c3ccc(C(F)(F)F)cc3)cc12,"cell-free assay, competition with immobilised ligand",1 µM,remaining binding,100%
O=C(Nc1ccc2[nH]ncc2c1)c1cccc(NC(=S)Nc2cc(C(F)(F)F)cc(C(F)(F)F)c2)c1,"enzyme activity, inhibitor, FRET",1 µM,inhibition,11.8%
Cc1noc([C@H]2C[C@@H](c3ccc(C(F)(F)F)cc3)CN(C(=O)N3CCS(=O)(=O)C3)C2)n1,"cell-free assay, competition with immobilised ligand",1 µM,remaining binding,100%
O=C(Nc1ccc(Cl)cc1)Nc1cccc(C(=O)Nc2ccc3[nH]ncc3c2)c1,"enzyme activity, inhibitor, FRET",1 µM,inhibition,15.4%
COCCOc1nc(-c2ccc(Cl)nc2)nc2c1CN(C(=O)c1ncn3ccccc13)CC2,"cell-free assay, competition with immobilised ligand",0.1 µM,remaining binding,100%
CC(C)(C)c1nc2c(s1)c1nc(N)ncc1c1ccc(NS(=O)(=O)c3c(F)cccc3F)c(F)c12,"enzyme activity, inhibitor, radiometric",1 µM,remaining activity,82%
Cc1c[nH]c2nccc(Oc3c(F)cc(Nc4cc(Cl)nc(N)n4)cc3F)c12,"cell-free assay, competition with immobilised ligand",0.1 µM,remaining binding,86%
O=C(Nc1cccc(C(=O)Nc2ccc3[nH]ncc3c2)c1)Nc1ccccc1F,"enzyme activity, inhibitor, FRET",1 µM,inhibition,26.3%
Cc1c(NC(=O)c2cc(C(N)=O)nc3cc(F)ccc23)c(C(F)(F)F)nn1Cc1ccc(C(C)(C)C)cc1,"cell-free assay, competition with immobilised ligand",1 µM,remaining binding,100%
C[C@@H]1CCN(C(=O)CC#N)C[C@@H]1N(C)c1ncnc2[nH]ccc12,cell-free assay,0.5 µM,remaining signal,90%
O=C(Nc1cccc(Cl)c1)Nc1cccc(C(=O)Nc2ccc3[nH]ncc3c2)c1,"enzyme activity, inhibitor, FRET",1 µM,inhibition,19.7%
Cc1ccc(C(=O)NCc2ccsc2)cc1C#Cc1cn(C(C)C)c2ncnc(N)c12,"enzyme activity, inhibitor",1 µM,activity vs control,29%
